These results are taken from ChEMBL document CHEMBL1139728, “Design, synthesis, and characterization of new embelin derivatives as potent inhibitors of X-linked inhibitor of apoptosis protein” (Bioorg Med Chem Lett, 2006).

One assay relates to PC-3. Kind of assay: Growth inhibition in human PC3 cell line. It counts as functional, cell-based. The essentials: (§1)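 Human cancer cells (MDA-MB-231 (2LMP) breast line; PC-3 prostate line) exposed to compound for 4 days across a concentration series spanning 0.01–100 μM. Growth read by WST assay; IC50 taken from the dose-response curve.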
The next assay deals with MDA-MB-231. Kind of assay: Growth inhibition in human MDA-MB-231 cell line. The class given is functional, cell-based. The essentials:
as §1

Assay [1] deals with E3 ubiquitin-protein ligase XIAP (Homo sapiens, UniProt P98170). Kind of assay: Binding affinity to recombinant XIAP BIR3 by FP assay. The essentials: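 Competitive fluorescence-polarization assay on the XIAP BIR3 domain; binding expressed as Ki.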
E3 ubiquitin-protein ligase XIAP, sequence (P98170 whole entry, the tested form may be a part): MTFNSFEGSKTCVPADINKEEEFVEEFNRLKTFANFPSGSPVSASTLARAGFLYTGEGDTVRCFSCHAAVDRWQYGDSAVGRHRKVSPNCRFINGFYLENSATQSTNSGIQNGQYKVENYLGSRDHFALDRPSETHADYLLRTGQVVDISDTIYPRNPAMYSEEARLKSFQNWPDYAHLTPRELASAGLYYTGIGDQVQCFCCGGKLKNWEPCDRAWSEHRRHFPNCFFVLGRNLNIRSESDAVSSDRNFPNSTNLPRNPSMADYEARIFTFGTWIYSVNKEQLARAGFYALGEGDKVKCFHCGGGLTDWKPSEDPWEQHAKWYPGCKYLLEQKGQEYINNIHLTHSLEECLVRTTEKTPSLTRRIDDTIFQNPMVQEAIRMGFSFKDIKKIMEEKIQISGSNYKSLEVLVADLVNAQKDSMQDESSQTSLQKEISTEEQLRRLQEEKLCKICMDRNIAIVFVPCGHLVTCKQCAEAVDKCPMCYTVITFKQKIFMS

One may read the IC50 as the point on the concentration scale where inhibition reaches its midpoint. Consider `Cc1cccc(CCc2cccc(CCC3=C(O)C(=O)C=C(O)C3=O)c2)c1`, for which the half-maximal inhibitory concentration (IC50) with PC-3 worked out at 5.5 µM; in the assay on MDA-MB-231 it was 5 µM.

For orientation: Ki means a measure of affinity in units of concentration, obtained from inhibition or displacement. `O=C1C=C(O)C(=O)C(CCCCc2ccccc2)=C1O`: the inhibition constant (Ki) in assay [1] is 1300 nM.

`O=C1C=C(O)C(=O)C(CCc2ccccc2)=C1O`: the inhibitory constant (Ki) in assay [1] worked out at 710 nM.

For the compound `CCC1=C(O)C(=O)C=C(O)C1=O`, the inhibitory constant (Ki) in assay [1] amounted to 10400 nM.

Take `CCCCc1cccc(CCC2=C(O)C(=O)C=C(O)C2=O)c1`: the Ki in assay [1] came out at 480 nM.

In the case of `CCCCCCCCCCCC1=C(O)C(=O)C=C(O)C1=O` [EMBELIN], the Ki in assay [1] was 400 nM.
